What was measured:
Rattus norvegicus [1] = species: Rattus norvegicus; assay: The compound was evaluated for the intrinsic activity compared to (-)-isoproterenol.; format: functional
Adrenergic receptor beta = Adrenergic receptor beta (Rattus norvegicus, UniProt P18090+P10608+P26255); assay: The compound was evaluated for the inhibition of [125I]cyanopindolol binding to beta adrenergic receptor in rat reticulocyte membrane.; format: cell membranes
Rattus norvegicus [2] = species: Rattus norvegicus; assay: The compound was evaluated for its ability to stimulate adenylate cyclase activity; format: functional
In short: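 Rat reticulocyte membranes (0.01–0.05 mg protein) incubated 10 min at 32 °C in 50 mM Tris-HCl pH 7.4 with 1.6 mM ATP, 5 mM MgCl2, 1 mM EGTA, 10 mM theophylline, 0.01% BSA, creatine phosphokinase/phosphocreatine, 0.5 mM GTP and varying ligand concentrations. Stopped by boiling with EDTA buffer; cAMP measured by competitive protein binding. Basal and GTP activity subtracted; EC50 from dose-effect analysis.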

`CC(C)(Cc1ccc(I)cc1)NCC(O)c1ccc(O)c2nc(O)ccc12` (centres undefined) gave an IA (Rattus norvegicus [1]) of 1.3, an IC50 (Adrenergic receptor beta) of 7.6 nM and an EC50 (Rattus norvegicus [2]) of 5.6 nM.
With `CC(C)(Cc1ccc(NC(=O)CBr)cc1)NCC(O)c1ccc(O)c2nc(O)ccc12` (centres undefined) the IA (Rattus norvegicus [1]) was 1.2, the IC50 (Adrenergic receptor beta) was 5.3 nM and the EC50 (Rattus norvegicus [2]) was 8.5 nM.
In the case of `CC(C)NCC(O)c1ccc(O)c(O)c1` (single isomer, unassigned; (-)) [ISOPROTERENOL], the IA (Rattus norvegicus [1]) is reported as 1 and the EC50 (Rattus norvegicus [2]) is reported as 226 nM.
`CC(C)(Cc1ccccc1)NCC(O)c1ccc(O)c2nc(O)ccc12` (centres undefined) showed an IA (Rattus norvegicus [1]) of 1, an IC50 (Adrenergic receptor beta) of 3.1 nM and an EC50 (Rattus norvegicus [2]) of 6.9 nM.
Work on `CC(C)(Cc1ccc(N)cc1)NCC(O)c1ccc(O)c2nc(O)ccc12` (centres undefined) yielded an IA (Rattus norvegicus [1]) of 1, an IC50 (Adrenergic receptor beta) of 22 nM and an EC50 (Rattus norvegicus [2]) of 14.2 nM.
